The list is not random: actives were taken first. Their share in the collection is about 4.6%.
TAAR1 agonist: human TAAR1 agonism; 360,000 compounds, 0.99% hits; CHO RD-HGA16 TAAR1, Fluo-8 calcium fluorescence; vehicle wells 0%, saturating PEA agonist 100%; activation, % at 3 µM; Q96RJ0;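 active = activation above the mean activation of all test compounds in the run plus 3 SD, cut at about 38% in these data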
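Benchmarks: low control DMSO, high control PEA (EC100); System: CHO RD-HGA16 cells carrying human TAAR1 plus Gα16; Detection: Fluo-8 fluorescence, 5 s baseline then 140 s kinetic read; Schedule: 17-24 h plating, Fluo-8 75 min 37 °C, 30 min RT; Read-out basis: % activation from peak over basal fluorescence ratio, DMSO-to-PEA scaled.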
CHO parental Ca: counter-screen: ATP calcium response change in parental CHO cells. parental CHO-K1, ATP-induced calcium, Fluo-8 fluorescence. inhibition, % at 5.6 µM. 330,000 compounds, 0.63% hits. AID 463079;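 active = inhibition above that plate's mean sample inhibition plus 3 SD, cut at about 26% in these data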;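 also: 0% = ATP-challenged DMSO wells and 100% = DMSO wells without ATP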
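Assay system: untransfected parental CHO cell line. Also added: ATP agonist challenge. Dosing: one dose, 5.6 µM nominal. Measured by: Fluo-8 fluorescence. Read-out: % inhibition. Benchmarks: ATP wells versus no-ATP DMSO wells. Repeats: no replicates.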
OX1R antag-1: antagonists of human orexin 1 receptor | AID 434989 | 330,000 compounds, 0.43% hits | CHO/OX1R cells, Fluo-8 calcium fluorescence, orexin A | inhibition, % at 5 µM | O43613;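 active = inhibition above its plate's threshold, mean inhibition of all tested compounds on the plate plus 3 SD, cut at about 37% in these data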;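 also: 0% = orexin A challenge wells and 100% = SB-334867-A antagonist wells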
Target sequence (O43613 whole entry, looked up): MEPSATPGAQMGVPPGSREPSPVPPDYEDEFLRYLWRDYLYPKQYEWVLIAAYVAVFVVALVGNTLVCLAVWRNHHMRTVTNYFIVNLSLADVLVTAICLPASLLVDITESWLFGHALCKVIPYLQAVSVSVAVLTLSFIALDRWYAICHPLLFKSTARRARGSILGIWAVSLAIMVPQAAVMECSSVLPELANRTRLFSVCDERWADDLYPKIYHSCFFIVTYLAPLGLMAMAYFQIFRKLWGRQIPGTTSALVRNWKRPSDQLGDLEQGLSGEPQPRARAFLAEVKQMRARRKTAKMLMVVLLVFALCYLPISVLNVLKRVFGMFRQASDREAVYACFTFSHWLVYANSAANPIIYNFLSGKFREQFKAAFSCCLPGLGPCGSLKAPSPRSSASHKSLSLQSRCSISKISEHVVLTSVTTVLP
OX1R antag-2: blocks the human orexin 1 receptor. 330,000 compounds, 1.8% hits. O43613. OX1R-expressing cells, FRET antagonist read-out. inhibition, % at 6.6 µM; in the data active = inhibition mostly above about 38%, no sharp cut-off; inactive = mostly below about 40%;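 also: 0% = agonist challenge alone and 100% = reference antagonist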
GPR7 antag: human neuropeptides B/W receptor 1 antagonism | AID 1861 | inhibition, % at 4.4 µM | GPR7-expressing cells, fluorescence antagonist assay | 290,000 compounds, 1.1% hits; in the data active = inhibition above about 16%, passing the limit was not always enough;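 also: cells stimulated with the agonist NPW; 0% = agonist with vehicle and 100% = vehicle without agonist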
TAAR1 antagonist: antagonists of human TAAR1 | CHO RD-HGA16 TAAR1, Fluo-8 calcium fluorescence, antagonist | inhibition, % at 3 µM | Q96RJ0 | 360,000 compounds, 1.5% hits;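 active = inhibition above a per-plate cutoff, the mean inhibition of test compounds on that plate plus 3 SD, cut at about 49% in these data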;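 also: 0% = DMSO plus EC80 beta-PEA response and 100% = DMSO alone without agonist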
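Material: CHO RD-HGA16 cells bearing hTAAR1; compound dosing: one-point dosing, 3 µM nominal final; schedule: dye loading 75 min at 37 °C, then 30 min room temperature; measured by: calcium fluorescence with Fluo-8; control set: vehicle and agonist controls; replication: n of 1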
GPR7 antag cf: human GPR7 antagonism, confirmation assay. shares compounds with GPR7 antag. 2,400 compounds, 52% hits. GPR7-expressing cells, calcium fluorescence antagonist mode. inhibition, % at 4.4 µM. AID 1952; in the data active = inhibition above about 24%;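 also: stimulated with the GPR7 agonist NPW; 0% = agonist plus vehicle and 100% = vehicle alone without agonist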
MCHR1 antag: antagonizes human MCHR1, a GPR7 antagonist counter-screen | shares compounds with GPR7 antag | MCHR1-expressing cells, fluorescence antagonist assay | AID 2148 | inhibition, % at 4.4 µM | 2,400 compounds, 62% hits; in the data active = inhibition above about 22%;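 also: 0% = vehicle with agonist and 100% = vehicle without agonist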
Active calls of the source: *; x = no result given; ! = not confirmed by another sample.

SMILES	TAAR1 agonist	CHO parental Ca	OX1R antag-1	OX1R antag-2	GPR7 antag	TAAR1 antagonist	GPR7 antag cf	MCHR1 antag
COC(=O)c1cc(C(=O)OCC(=O)NC2CCCC2)cc([N+](=O)[O-])c1	-2	1	-13	34	-7	-11	x	x
Cc1cccc(C)c1NC(=O)C1(C)CN(S(C)(=O)=O)CC(=O)N1CCCN1CCOCC1 (centres undefined)	2	x	x	x	x	-6	x	x
N#Cc1ccc2nc(-c3ccc(CN4CCC5(CC4)CNc4ccccc45)cc3)c(-c3ccccc3)nc2c1	0	x	x	x	x	19	x	x
O=C(O)CCCC(=O)Nc1nc(-c2ccc(F)cc2)cs1	11	-11	2	35	-7	4	x	x
C(=C\c1ccccc1)/CSc1nnc(-c2cnccn2)n1Cc1ccco1	-3	-14	-13	22	21*	-1	24*	39*
COc1ccc(Cn2c(SCc3ccc(C)cc3)nc3cc(OC)c(OC)cc3c2=N)cc1Cl	41*	-8	-7	10	-8	1	x	x
O=C(Nc1ccc(-c2nc3ccccc3o2)cc1)c1cc(-n2cnnc2)ccc1Cl	10	8	5	15	-6	32	x	x
CC(CCc1ccccc1)NC(=O)COC(=O)c1ccc(S(C)(=O)=O)c([N+](=O)[O-])c1 (centres undefined)	6	18	6	69*	52*	20	92*	48*
COc1ccc(-c2nc3cc([N+](=O)[O-])ccc3o2)cc1	1	-11	5	4	3	-18	x	x
CSCCCNC(=S)N1CCN(c2ccc(C(C)=O)cc2)CC1	6	12	-2	24	26*	8	28*	31*
NCC(c1ccc(Cl)cc1Cl)c1c[nH]c2ccccc12 (centres undefined)	45*	9	-5	-7	51*	46	61*	69*
O=C(Nc1cccnc1)c1cc2c(s1)-c1ccccc1OC2	6	37	31	15	15	11	x	x
O=S(=O)(NCc1cccnc1)c1ccc2c(c1)OCCO2	9	-1	0	3	23*	-3	-19	17
COC(=O)[C@]12C[C@H](CC(=O)NCCCCc3ccccc3)C(=O)N(Cc3ccccc3)C1=C[C@H](C(C)(C)C)O[C@@H]2C	2	x	x	x	x	-30	x	x
CC(C)(C)c1cc(Cl)ccc1OCCOCCN1CCCC1	17	-6	-1	-2	24*	10	35*	41*
O=c1c2c(nc3cc(-c4ccc(F)cc4)[nH]n13)CCC2	1	12	16	4	30*	-6	-13	8
Cc1ccc(S(=O)(=O)NCCCNc2ccc([N+](=O)[O-])cc2)cc1	4	23	-13	12	41*	42	45*	71*
CCN(CC)c1ccc(/C=C/c2ccc3ccc(OC)cc3[n+]2CC)cc1	7	59*	28	33	47*	6	65*	65*
Nc1ccccc1-c1nc2ccccc2c(=O)o1	0	-4	-2	15	49*	-14	8	18
Cc1ccc(CCNC(=O)c2nc(CS(=O)(=O)c3ccc(Cl)cc3)no2)cc1	5	0	-4	12	1	57*	x	x
COc1cc(OC)c(S(=O)(=O)N2CCCCC2)cc1S(=O)(=O)N1CCCCC1	13	-9	-15	4	48*	20	46*	21
O=C(Nc1ccnn1C1CCN(Cc2ccc(CO)o2)CC1)c1ccccc1	0	-4	-8	-5	29*	-6	-9	16
COC(=O)C1=C(C)N(Cc2ccccc2C(F)(F)F)C(=NCc2ccccc2C(F)(F)F)NC1c1ccc(F)cc1 (centres undefined)	-1	x	x	x	x	-24	x	x
Cc1cc(=O)n(C)c(=O)n1CCCCCCOc1ccc([N+](=O)[O-])cc1	x	-4	-12	6	-1	x	x	x
Cn1c(CSCc2ccc(F)cc2)nnc1SCC(=O)Nc1nccs1	20	-9	-16	12	8	35	x	x

High-throughput results (PubChem BioAssay)
